Hits are enriched below; roughly 2.9% of the tested compounds scored in any of these assays.
UBC13 inh = blocks human UBC13 polyubiquitin chain formation. inhibition, % at 20 µM. AID 485273. 330,000 compounds, 0.47% hits. TR-FRET. P61088; in the data active means inhibition above about 45%, passing the limit was not always enough; inconclusive means no clear call, values can overlap the other calls
Target sequence (P61088 whole entry, looked up): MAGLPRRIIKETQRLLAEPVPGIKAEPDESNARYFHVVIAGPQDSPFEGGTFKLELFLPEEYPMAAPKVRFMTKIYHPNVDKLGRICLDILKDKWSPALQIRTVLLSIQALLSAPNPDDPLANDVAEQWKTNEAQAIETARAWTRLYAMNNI
PfGluPho inh = PfG6PD (Plasmodium falciparum) enzyme inhibition | PfGluPho enzyme, NADPH resazurin-diaphorase fluorescence | AID 504690 | 350,000 compounds, 0.78% hits | inhibition, % at 20 µM;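 active means inhibition reaching at least a set limit at 20 µM in the primary screen, cut at about 59% in these data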;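 further: 0% = DMSO wells with substrate and 100% = DMSO wells lacking glucose-6-phosphate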
EBNA-1 inhibitor = blocks EBNA-1 binding to DNA. 300,000 compounds, 0.34% hits. EBNA-1 DNA binding, fluorescence polarization. inhibition, % at 14.8 µM. AID 1950; in the data active means inhibition above about 28%
Apaf-1 inh = blocks human Apaf-1 apoptosome activity; 330,000 compounds, 0.71% hits; inhibition, % at 20 µM; O14727; reconstituted apoptosome caspase-3 activity, DEVD-Rh110 fluorescence; AID 489030; active means inhibition of at least 40% at 20 µM;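 further: plate controls were DMSO wells for no effect and DEVD-CHO caspase inhibitor wells for full effect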
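Material: cell-free apoptosome with Apaf-1, procaspase-3 and caspase-9; Buffer or medium: Hepes pH 7.5 with detergent and BSA; Reagent: cytochrome c trigger plus (Z-DEVD)2-Rh110 caspase-3 substrate; Times: compound with Apaf-1, dATP, procaspase-3 30 min, then 50 min reaction, room temperature; Technique: Rh110 fluorescence intensity.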
PfM18AAP inh = blocks P. falciparum M18 aspartyl aminopeptidase; AID 1822; inhibition, % at 7.35 µM; recombinant PfM18AAP, H-Glu-NHMec fluorogenic cleavage; 290,000 compounds, 1.2% hits;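 active means inhibition above the campaign mean inhibition over all tested compounds plus 3 SD, cut at about 28% in these data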;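 further: 0% = plate median of test compound wells and 100% = 2 mM ZnCl2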
ZTA DNA inh = ZTA (EBV) inhibition in EBNA-1 counter-screen; ZTA-DNA binding, fluorescence polarization; P03206; 320,000 compounds, 0.15% hits; AID 2234; inhibition, % at 11 µM; in the data active means inhibition above about 33%
Target sequence (P03206 whole entry, looked up): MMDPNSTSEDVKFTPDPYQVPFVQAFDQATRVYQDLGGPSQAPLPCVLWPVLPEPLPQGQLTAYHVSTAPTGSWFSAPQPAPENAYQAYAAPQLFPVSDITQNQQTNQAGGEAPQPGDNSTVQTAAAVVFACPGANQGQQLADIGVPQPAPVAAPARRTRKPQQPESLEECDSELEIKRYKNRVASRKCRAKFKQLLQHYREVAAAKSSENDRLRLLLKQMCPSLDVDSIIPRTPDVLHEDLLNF
EBNA-1 confirm = EBNA-1 (EBV) inhibition, confirmation | shares compounds with EBNA-1 inhibitor | Recombinant EBNA-1 DBD, Cy5-DNA fluorescence polarization | inhibition, % at 14.8 µM | 830 compounds, 35% hits;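 active means mean inhibition across replicates above a set limit taken from the earlier primary screen, cut at about 28% in these data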;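 further: plate controls were EBNA-1 protein with DMSO for no effect and wells lacking EBNA-1 for full effect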
ZTA counter trip = blocks Epstein-Barr virus ZTA in triplicate, EBNA-1 counter-screen | AID 2328 | shares compounds with EBNA-1 inhibitor | 830 tested, under 10 active | inhibition, % at 11.1 µM | Zta-ZRE DNA binding, Cy5 fluorescence polarization;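 active means mean inhibition over triplicates above a set limit taken from the primary EBNA-1 screen, cut at about 37% in these data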;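 further: purified full length Zta protein with Cy5 labeled ZRE DNA probe; 0% = Zta with DMSO and 100% = wells lacking Zta protein; inhibitors lower polarization by freeing the labeled DNA probe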
The depositor's hits bear a star; ? = inconclusive; · = no result given.

SMILES	UBC13 inh	PfGluPho inh	EBNA-1 inhibitor	Apaf-1 inh	PfM18AAP inh	ZTA DNA inh	EBNA-1 confirm	ZTA counter trip
O=C(Nc1ccc(NC(=O)c2ccccc2O)cc1)Nc1ccc(F)cc1F	11.6	-9.9	38.2*	-1.7	2.5	-8.4	9.9	-9.3
Cc1cc(NCCCN2CCOCC2)n2ncc(-c3ccccc3)c2n1	7.5	15.2	-2.8	6.8	3.6	0.0	·	·
CCOC(=O)c1c(C)oc2c1c(C=NC1CCS(=O)(=O)C1)c(O)c1ccccc12 (stereo unspecified)	·	9.9	2.7	·	-0.9	10.0	·	·
COc1ccc(CNc2nc(NCc3ccc(OC)cc3)n(C(C)=O)n2)cc1	13.2	5.0	65.4*	-4.9	-6.8	-0.1	72.0*	8.8
COC(=O)c1ccc2nc(NC(=O)CCS(=O)(=O)c3ccccc3)sc2c1	9.0	-4.7	44.4*	-9.8	-11.4	17.3	51.7*	4.6
Cc1cc(-c2ccc(C)c(S(=O)(=O)N3CCN(c4ccccn4)CC3)c2)on1	-4.6	-16.8	-9.5	16.6	1.3	-0.9	·	·
COc1ccc(CNC(=O)CSc2nc3ccccc3n2C(C)=O)cc1	5.5	-1.2	-1.5	-3.9	-9.4	-12.3	·	·
c1ccc(Nc2nc(N3CCCC3)nc(N3CCOCC3)n2)cc1	11.4	11.4	-1.7	9.7	·	-33.2	·	·
COc1ccc(C2C=C(c3ccc(C)cc3)Nc3ncnn32)cc1 (stereo unspecified)	·	1.9	·	·	16.4	·	·	·
Cc1ccc(S(=O)(=O)NC(C(=O)O)c2ccccc2)cc1 (stereo unspecified)	-1.4	-7.3	10.8	-4.8	5.9	7.7	·	·
Cc1ccc2c(c1)N1C(=O)c3ccccc3C1C1=C(CC(C)(C)CC1=O)N2 (stereo unspecified)	-23.3	-13.0	92.8*	26.0	2.5	5.9	-10.7	-4.8
CC1CCN(S(=O)(=O)N2CCC(C(=O)NCc3cccnc3)CC2)CC1	10.8	-11.2	11.2	-14.2	-17.7	9.9	·	·
O=C(Cc1ccc(-n2cccc2)cc1)NCc1cccs1	-3.2	5.5	32.5*	-0.3	0.5	-0.2	20.1	1.1
O=[N+]([O-])c1ccccc1NCCNc1ncc(C(F)(F)F)cc1Cl	-13.7	14.6	61.6*	6.6	-3.8	25.4	53.1*	11.4
CCN(CC(=O)Nc1ccc2c(c1)OCCO2)CC(=O)Nc1ccc(C)c([N+](=O)[O-])c1	11.5	4.7	·	3.7	·	·	·	·
Cc1cc(NC(=O)COC(=O)c2oc3c(ccc4ccccc43)c2C)no1	-2.3	-18.9	50.4*	0.3	-3.0	16.8	55.6*	4.2
CC(=O)n1nc(-c2ccc(C)cc2)nc1NCc1ccc(F)cc1	·	10.3	·	·	-15.5	·	·	·
O=[N+]([O-])c1cc(Cl)c2cccnc2c1O	-65.9	7.3	-5.1	30.0	2.9	-4.2	·	·
CC1CCCN(C(=O)COC(=O)Cn2cnc3ccccc32)C1 (stereo unspecified)	-5.4	-13.1	·	5.5	·	·	·	·
CCc1nn(-c2ccccc2)c(=S)c2ccccc12	-2.5	1.8	35.0*	7.9	-3.9	-3.7	-2.3	9.2
CCOc1ccc(NC(=O)c2cc3cc4ccc(OC)cc4nc3o2)cc1	4.1	-14.3	28.9*	-1.4	4.4	2.7	45.4*	4.6
O=C1CCCN1CCCNc1nc2c(S(=O)(=O)c3ccccc3)nnn2c2ccc(Cl)cc12	15.9	0.6	2.2	18.0	2.0	10.3	·	·
CCOc1cc(N2CCOCC2)c(OCC)cc1NC(=O)CSc1n[nH]c(N)n1	0.6	34.6	-13.2	-3.0	2.7	-5.8	·	·
O=c1c2ccccc2nc2c3ccccc3c(NCc3ccco3)nn12	-3.0	0.6	31.5*	6.2	-0.5	5.0	1.8	-6.8
Cc1cc(NC(=O)c2cc(-c3ccc(OC(C)C)cc3)nc3ccccc23)no1	16.1	-11.0	-6.5	20.8	-2.6	-7.2	·	·
SMILES	UBC13 inh	PfGluPho inh	EBNA-1 inhibitor	Apaf-1 inh	PfM18AAP inh	ZTA DNA inh	EBNA-1 confirm	ZTA counter trip
Cc1ccc(NC(=O)COC(=O)/C=C/c2cccs2)cc1	-8.3	10.4	39.0*	8.4	2.0	-0.6	10.8	8.1
COc1ccc(C2=NN(C(=O)CCC(=O)O)C(c3ccccc3OC)C2)cc1 (stereo unspecified)	6.7	-12.1	3.5	-12.2	4.9	1.3	·	·
CCn1c(-c2ccc(C)cc2)n[nH]c1=S	1.8	22.8	-11.8	0.1	11.8	-21.0	·	·
CCOC(=O)c1nn(-c2ccc(OC)cc2)c(=O)c2c(N)scc12	-17.9	34.2	5.6	20.5	3.5	-0.5	·	·
O=C(CSc1nnc(-c2ccc(Br)cc2)o1)Nc1cccc2ccccc12	1.1	-7.8	40.2*	6.2	7.6	-0.8	51.5*	0.1
CCNc1ccc(C(=O)OC(C(=O)NC(N)=O)C(C)C)cc1[N+](=O)[O-] (stereo unspecified)	-30.8	-7.8	32.7*	0.1	4.4	-0.1	-10.6	-4.6
Cc1c(Cl)cccc1NC(=O)c1ccc(OCC(=O)NCc2ccccc2)cc1	-3.2	-10.2	33.1*	-5.8	-0.2	-1.6	44.5*	14.3
O=c1oc2c(O)c(O)cc3c(=O)oc4c(O)c(O)cc1c4c23	·	29.7	38.6*	·	29.5*	25.9	46.7*	36.9*
Cc1ccc(C(C(=O)NCC2CCCO2)N(Cc2ccccc2F)C(=O)Cn2nnc(-c3cccs3)n2)cc1 (stereo unspecified)	-1.4	-4.8	36.6*	25.1	1.5	-9.5	-1.0	0.3
CCOc1ccc2nc3ccc4[nH]onc4c3c2c1	-0.5	4.2	31.1*	4.3	24.5	0.6	8.8	-1.2
Cc1ccc(S(=O)(=O)N[C@@H](CC(C)C)C(=O)N2CCC(C(=O)N[C@H](C(=O)O)C(C)C)CC2)cc1	-2.9	-0.9	1.0	-3.7	-1.6	-6.1	·	·
Cc1cc(NC(=O)C2CCCN(S(=O)(=O)c3c(C)noc3C)C2)no1 (stereo unspecified)	-3.2	8.2	-0.2	4.0	2.7	-3.8	·	·
COc1ccccc1-c1cc(C(F)(F)F)nc(NCc2ccco2)n1	7.9	14.2	39.8*	19.9	0.9	26.0	0.2	3.4
Cc1ccc(-c2nnn(CC(=O)NCCc3ccc4c(c3)OCO4)n2)cc1	0.5	2.4	44.4*	-3.2	4.0	5.9	10.4	8.8
O=C(NCCCN1CCOCC1)c1ccc2c(c1)N(Cc1cccc(Cl)c1)C(=O)CS2	12.6	12.3	-1.5	3.3	-3.4	6.1	·	·
Fc1ccc(-n2cc(-c3ccccc3)c3c(=S)nc[nH]c32)cc1	42.7	4.6	-12.8	15.5	1.5	-2.9	·	·
O=C1[C@H]2[C@@H](c3ccc(F)cc3)N3C(=O)N(c4cccc(F)c4)C(=O)[C@@]3(Cc3ccccc3)[C@H]2C(=O)N1C1CCCCC1	-12.9	-0.9	80.7*	14.1	·	5.8	9.2	-14.8
COc1cc(/C=N/NC(=O)C2C3CCCCC32C)cc(Br)c1O (stereo unspecified)	2.8	-0.8	8.5	2.0	10.2	9.0	·	·
